Assay results reported in ChEMBL document CHEMBL1137767, “2-(3-Aryl-2-propenoyl)-3-methylquinoxaline-1,4-dioxides: a novel cluster of tumor-specific cytotoxins which reverse multidrug resistance” (Bioorg Med Chem, 2009).
The source made the active and inactive calls. No cut-off for these calls is given here.

How the values were obtained:
K562 = test: Growth inhibition of human K562 cells at 10 uM; type: functional, cell-based
Summary of the method: (§1)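 Human tumor cell line panel (59 lines across leukemia, melanoma, non-small cell lung, colon, CNS, ovarian, renal, prostate, breast) treated at a single 10 uM concentration; growth inhibition recorded per line.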

A498 = test: Growth inhibition of human A498 cells at 10 uM; type: functional, cell-based; summary of the method: as §1
[1] = target: T1, ATP-dependent translocase ABCB1 (Homo sapiens, UniProt P08183); test: Reversal of P-glycoprotein-mediated multidrug resistance in human MDR1 gene transfected mouse L5178Y cells assessed as fluorescence activity ratio at 200 uM by rhodamine 123 accumulation assay; type: cell-based
Summary of the method: (§2)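 Murine L-5178Y lymphoma cells transfected with human MDR1 gene (P-gp-overexpressing), alongside parental cells, treated or untreated with compound; rhodamine 123 accumulation measured by fluorescence; FAR = ratio of fluorescence intensity in treated versus untreated cells, values above 1 taken as MDR reversal.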

IGROV-1 = test: Growth inhibition of human IGROV1 cells at 10 uM; type: functional, cell-based; summary of the method: as §1
LOX IMVI = test: Growth inhibition of human LOXIMVI cells at 10 uM; type: functional, cell-based; summary of the method: as §1
HSC-3 = test: Cytotoxicity against human HSC3 cells after 48 hrs; type: functional; conditions: HSC-3, 48 h
PC-3 = test: Growth inhibition of human PC3 cells at 10 uM; type: functional, cell-based; summary of the method: as §1
SNB-75 = test: Growth inhibition of human SNB75 cells at 10 uM; type: functional, cell-based; summary of the method: as §1
NCI-H522 = test: Growth inhibition of human NCI-H522 cells at 10 uM; type: functional, cell-based; summary of the method: as §1
CAKI-1 = test: Growth inhibition of human Caki1 cells at 10 uM; type: functional, cell-based; summary of the method: as §1
[2] = Cytotoxicity against human HGF cells after 48 hrs; type: cell-based
CCRF-CEM [3] = test: Growth inhibition of human CEM cells after 3 days; type: functional, cell-based; conditions: 72 h
Summary of the method: (§3)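 Human CEM and Molt 4/C8 T-lymphocytes were grown for three days with or without serial dilutions of the compound. IC50 is the concentration that inhibits cell growth by 50%.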

HOP-92 = test: Growth inhibition of human HOP92 cells at 10 uM; type: functional, cell-based; summary of the method: as §1
U-251 = test: Growth inhibition of human U251 cells at 10 uM; type: functional, cell-based; summary of the method: as §1
EKVX = test: Growth inhibition of human EKVX cells at 10 uM; type: functional, cell-based; summary of the method: as §1
SF-295 = test: Growth inhibition of human SF295 cells at 10 uM; type: functional, cell-based; summary of the method: as §1
RXF 393 = test: Growth inhibition of human RXF393 cells at 10 uM; type: functional, cell-based; summary of the method: as §1
[4] = Cytotoxicity against human HPLF cells after 48 hrs; type: cell-based
HCC 2998 = test: Growth inhibition of human HCC2998 cells at 10 uM; type: functional, cell-based; summary of the method: as §1
M14 = test: Growth inhibition of human M14 cells at 10 uM; type: functional, cell-based; summary of the method: as §1
UO-31 = test: Growth inhibition of human UO31 cells at 10 uM; type: functional, cell-based; summary of the method: as §1
MDA-MB-468 = test: Growth inhibition of human MDA-MB-468 cells at 10 uM; type: functional, cell-based; summary of the method: as §1
NCI/ADR-RES = test: Growth inhibition of human NCI/ADR-RES cells at 10 uM; type: functional, cell-based; summary of the method: as §1
OVCAR-3 = test: Growth inhibition of human OVCAR-3 cells at 10 uM; type: functional, cell-based; summary of the method: as §1
[5] = target: T1, ATP-dependent translocase ABCB1; test: Reversal of P-glycoprotein-mediated multidrug resistance in human MDR1 gene transfected mouse L5178Y cells assessed as fluorescence activity ratio at 20 uM by rhodamine 123 accumulation assay; type: cell-based; summary of the method: as §2
CCRF-CEM [6] = test: Growth inhibition of human CCRF-CEM cells at 10 uM; type: functional, cell-based; summary of the method: as §1
HSC-2 = test: Cytotoxicity against human HSC2 cells after 48 hrs; type: functional; conditions: HSC-2, 48 h
HL-60 [7] = test: Growth inhibition of human HL60 cells at 10 uM; type: functional, cell-based; summary of the method: as §1
A549 = test: Growth inhibition of human A549 cells at 10 uM; type: functional, cell-based; summary of the method: as §1
NCI-H23 = test: Growth inhibition of human NCI-H23 cells at 10 uM; type: functional, cell-based; summary of the method: as §1
Hs-578T = test: Growth inhibition of human Hs 578T cells at 10 uM; type: functional, cell-based; summary of the method: as §1
HSC-4 = test: Cytotoxicity against human HSC4 cells after 48 hrs; type: functional; conditions: HSC-4, 48 h
OVCAR-8 = test: Growth inhibition of human OVCAR8 cells at 10 uM; type: functional, cell-based; summary of the method: as §1
DU-145 = test: Growth inhibition of human DU145 cells at 10 uM; type: functional, cell-based; summary of the method: as §1
RPMI8266 = test: Growth inhibition of human […] cells at 10 uM; type: functional, cell-based; summary of the method: as §1
MCF7 = test: Growth inhibition of human MCF7 cells at 10 uM; type: functional, cell-based; summary of the method: as §1
MDA-MB-435 = test: Growth inhibition of human MDA-MB-435 cells at 10 uM; type: functional, cell-based; summary of the method: as §1
NCI-H460 = test: Growth inhibition of human NCI-H460 cells at 10 uM; type: functional, cell-based; summary of the method: as §1
UACC-62 = test: Growth inhibition of human UACC62 cells at 10 uM; type: functional, cell-based; summary of the method: as §1
SW-620 = test: Growth inhibition of human SW620 cells at 10 uM; type: functional, cell-based; summary of the method: as §1
[8] = Cytotoxicity against human HPC cells after 48 hrs; type: cell-based
OVCAR-4 = test: Growth inhibition of human OVCAR4 cells at 10 uM; type: functional, cell-based; summary of the method: as §1
T47D = test: Growth inhibition of human T47D cells at 10 uM; type: functional, cell-based; summary of the method: as §1
HL-60 [9] = test: Cytotoxicity against human HL60 cells after 48 hrs; type: functional; conditions: HL-60, 48 h
HCT-15 = test: Growth inhibition of human HCT15 cells at 10 uM; type: functional, cell-based; summary of the method: as §1
HCT-116 = test: Growth inhibition of human HCT116 cells at 10 uM; type: functional, cell-based; summary of the method: as §1
[10] = Growth inhibition of human Molt4/C8 cells after 3 days; type: functional, cell-based; conditions: MOLT-4, 72 h; summary of the method: as §3

T1 sequence (P08183 whole entry): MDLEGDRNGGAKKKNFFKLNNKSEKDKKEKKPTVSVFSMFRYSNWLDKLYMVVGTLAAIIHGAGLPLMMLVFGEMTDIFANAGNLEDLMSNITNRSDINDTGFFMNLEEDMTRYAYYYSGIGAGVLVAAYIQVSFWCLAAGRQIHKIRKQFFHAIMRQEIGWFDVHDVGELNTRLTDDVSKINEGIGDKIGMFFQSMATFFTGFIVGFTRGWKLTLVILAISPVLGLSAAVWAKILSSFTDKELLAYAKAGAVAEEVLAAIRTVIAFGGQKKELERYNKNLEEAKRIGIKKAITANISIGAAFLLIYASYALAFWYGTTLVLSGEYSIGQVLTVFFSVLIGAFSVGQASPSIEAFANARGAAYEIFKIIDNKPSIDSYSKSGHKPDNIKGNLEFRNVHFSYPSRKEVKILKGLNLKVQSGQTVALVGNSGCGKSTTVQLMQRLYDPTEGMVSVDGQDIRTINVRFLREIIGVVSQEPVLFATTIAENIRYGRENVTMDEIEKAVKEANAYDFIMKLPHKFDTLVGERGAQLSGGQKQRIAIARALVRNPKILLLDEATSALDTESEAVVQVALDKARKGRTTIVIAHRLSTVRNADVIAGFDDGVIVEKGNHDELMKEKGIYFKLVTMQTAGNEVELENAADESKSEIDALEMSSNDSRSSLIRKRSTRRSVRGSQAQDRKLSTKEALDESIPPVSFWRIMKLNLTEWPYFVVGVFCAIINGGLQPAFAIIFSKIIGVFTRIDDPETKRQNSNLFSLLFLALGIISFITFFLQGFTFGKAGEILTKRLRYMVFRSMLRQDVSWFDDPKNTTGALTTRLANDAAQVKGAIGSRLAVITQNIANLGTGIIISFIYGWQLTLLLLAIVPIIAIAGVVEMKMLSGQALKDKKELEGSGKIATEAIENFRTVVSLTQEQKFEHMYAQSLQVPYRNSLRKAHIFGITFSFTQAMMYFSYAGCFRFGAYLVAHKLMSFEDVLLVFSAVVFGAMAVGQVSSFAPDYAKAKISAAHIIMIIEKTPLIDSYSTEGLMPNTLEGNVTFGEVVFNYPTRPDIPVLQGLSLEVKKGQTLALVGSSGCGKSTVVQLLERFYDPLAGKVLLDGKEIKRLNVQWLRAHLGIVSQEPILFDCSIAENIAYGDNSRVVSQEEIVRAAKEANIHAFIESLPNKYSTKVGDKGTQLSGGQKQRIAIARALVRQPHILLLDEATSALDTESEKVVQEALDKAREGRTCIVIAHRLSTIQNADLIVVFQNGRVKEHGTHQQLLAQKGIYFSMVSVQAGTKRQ

Cc1c(C(=O)/C=C/c2ccc(F)cc2)[n+]([O-])c2ccccc2[n+]1[O-]
growth inhibition (GI) (K562): Active | growth inhibition (GI) (A498): Active | Ratio [1]: 25.8 | growth inhibition (GI) (IGROV-1): Active | growth inhibition (GI) (LOX IMVI): Active | CC50 (HSC-3): 7.7 µM | growth inhibition (GI) (PC-3): Active | growth inhibition (GI) (SNB-75): Active | growth inhibition (GI) (NCI-H522): Active | growth inhibition (GI) (CAKI-1): Active | CC50 at 48 h [2]: 31 µM | IC50 (CCRF-CEM [3]): 10 µM | growth inhibition (GI) (HOP-92): Active | growth inhibition (GI) (U-251): Active | growth inhibition (GI) (EKVX): Active | growth inhibition (GI) (SF-295): Active | growth inhibition (GI) (RXF 393): Active | CC50 at 48 h [4]: 20 µM | growth inhibition (GI) (HCC 2998): Active | growth inhibition (GI) (M14): Active | growth inhibition (GI) (UO-31): Active | growth inhibition (GI) (MDA-MB-468): Active | growth inhibition (GI) (NCI/ADR-RES): Active | growth inhibition (GI) (OVCAR-3): Active | Ratio [5]: 4.81 | growth inhibition (GI) (CCRF-CEM [6]): Active | CC50 (HSC-2): 6.2 µM | growth inhibition (GI) (HL-60 [7]): Active | growth inhibition (GI) (A549): Active | growth inhibition (GI) (NCI-H23): Active | growth inhibition (GI) (Hs-578T): Active | CC50 (HSC-4): 8.1 µM | growth inhibition (GI) (OVCAR-8): Active | growth inhibition (GI) (DU-145): Active | growth inhibition (GI) (RPMI8266): Active | growth inhibition (GI) (MCF7): Active | growth inhibition (GI) (MDA-MB-435): Active | growth inhibition (GI) (NCI-H460): Active | growth inhibition (GI) (UACC-62): Active | growth inhibition (GI) (SW-620): Active | CC50 at 48 h [8]: 48 µM | growth inhibition (GI) (OVCAR-4): Active | growth inhibition (GI) (T47D): Active | CC50 (HL-60 [9]): 4.6 µM | growth inhibition (GI) (HCT-15): Active | growth inhibition (GI) (HCT-116): Active | IC50 [10]: 6.4 µM

Cc1c(C(=O)/C=C/c2ccc(Cl)c(Cl)c2)[n+]([O-])c2ccccc2[n+]1[O-]
Ratio [1]: 11.9 | CC50 (HSC-3): 84 µM | CC50 at 48 h [2]: 29 µM | IC50 (CCRF-CEM [3]): 15.4 µM | CC50 at 48 h [4]: 5.7 µM | Ratio [5]: 4.42 | CC50 (HSC-2): 17 µM | CC50 (HSC-4): 15 µM | CC50 at 48 h [8]: 13 µM | CC50 (HL-60 [9]): 27 µM | IC50 [10]: 10.1 µM

Cc1c(C(=O)/C=C/c2ccc(Cl)cc2)[n+]([O-])c2ccccc2[n+]1[O-]
Ratio [1]: 5.97 | CC50 (HSC-3): 38 µM | CC50 at 48 h [2]: 27 µM | IC50 (CCRF-CEM [3]): 16 µM | CC50 at 48 h [4]: 12 µM | Ratio [5]: 2.63 | CC50 (HSC-2): 13 µM | CC50 (HSC-4): 19 µM | CC50 at 48 h [8]: 21 µM | CC50 (HL-60 [9]): 11 µM | IC50 [10]: 7.75 µM
